The source of these data is ChEMBL document CHEMBL4513216, “Probing the Open Global Health Chemical Diversity Library for Multistage-Active Starting Points for Next-Generation Antimalarials” (ACS Infect Dis, 2020).

Structures are written as SMILES.

The series in a line: Toxicity liver stage against HepG2, at 10uM. Set-up: test concentration 10 uM, cell line HepG2-A16-CD81EGFP. Format: cell-based. To be noted: human, HepG2-A16-CD81EGFP cells; read-out: INHIBITION
Put shortly: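 Uninfected HepG2-A16-CD81EGFP cells, 3 × 10^3 per well, 1536-well, plated on prespotted compound at 10 μM final, parasite-free screening media added to match infected plates; puromycin 10 μM positive, DMSO 0.5% negative; run in parallel with 48 h PbLuc assay at 37 °C, 5% CO2; viability by CellTiter-Glo luminescence, normalized to controls.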
On to `CS(=O)(=O)c1ccc(Cl)c(NC(=O)NCCC2=CCCCC2)c1`, for which the cytotoxicity at 10 µM was 0.0793%.
The same measure for `CCC1CN(CC(=O)NCCN2CCCCCC2)c2ccccc2S1` (stereo unspecified): -1.14%; for `O=C(c1cccnc1)N1CCN(c2ccc(-n3cccc3)nn2)CC1`: -9.73%.
Consider `Cc1cnc(N2CCOC3(CCCN(c4ncccn4)C3)C2)nc1` (stereo unspecified), for which the cytotoxicity at 10 µM was 9.19%.
With `Cc1cccc(CN2CCC3(CCCN(Cc4cnn(C)c4)C3)C2=O)n1` (stereo unspecified), the cytotoxicity at 10 µM came to 6.02%.
With `O=C(c1ccsc1)N1CCc2c(CN3CCCC3)n[nH]c2C1`, the cytotoxicity at 10 µM was 5.04%.
The same measure for `CC(C)NC(=O)N1CCN(S(=O)(=O)C2CC2)CC2(CC(=O)N(C)C2)C1` (stereo unspecified): 1.11%; for `Cn1nnc(NCc2ccc(-c3ccc(Br)cc3)o2)n1`: -11.1%; for `COCCC(=O)N1CCC(c2nnc(-c3ccsc3)o2)CC1`: 9.09%.
The same measure for `Cc1ccnc(C2(C)CCCN2S(=O)(=O)c2c(C)noc2C)n1` (stereo unspecified): 0.795%; for `Cc1cc(C)n(-c2nc(C(=O)NCCS(=O)(=O)N3CCCCC3)cs2)n1`: -10.3%; for `CS(=O)(=O)N1CC(c2nc(N)ncc2-c2ccc(F)cc2)C1`: -3.49%.
The same measure for `Cc1cc(=O)[nH]c(=O)n1Cc1ncc(-c2ccccc2C(=O)O)s1`: 2.71%; for `COCCC(=O)N1CCC(c2ncncc2-c2ccnc(N)c2)C1` (stereo unspecified): -2.68%; for `c1nc(C2CCCCO2)ncc1CN1CCOCC1` (stereo unspecified): -8.45%.
Consider `CNC(=O)C1(CCCc2ccncc2)CCCN1` (stereo unspecified), for which the cytotoxicity at 10 µM is -6.46%.
The same measure for `Cc1ccccc1S(=O)(=O)Cc1nsc(N(C)C)n1`: -4.45%.
On to `COc1c(C2CCCN2c2ncnc3ccsc23)c(C)nn1C` (stereo unspecified), for which the cytotoxicity at 10 µM came out at 18.6%.
In the case of `Cc1cc(C(=O)Nc2cc(C3CC3)n[nH]2)c2c(C)nn(C)c2n1`, the cytotoxicity at 10 µM was -2.14%.
Consider `CC(C)C(NC(=O)Cc1ccccc1)C(=O)NCc1ccc(O)nc1` (stereo unspecified), for which the cytotoxicity at 10 µM stood at 0.833%.
Take `CC(C)C(C)N(C(=O)Cn1nc2n(c1=O)CCCCC2)C1CC1` (stereo unspecified): the cytotoxicity at 10 µM was -5.77%.
The same measure for `c1ccc2nc(N3CCCCC3)c(NCc3nnc4n3CCC4)nc2c1`: 2.48%; for `CCCc1n[nH]c(C2CN(Cc3ncc[nH]3)CCO2)n1` (stereo unspecified): 4.69%; for `Cc1csc(CN(C)C(=O)Nc2cnn(CC3CCCO3)c2)n1` (stereo unspecified): -3.28%.
Consider `CS(=O)(=O)CCC(=O)NC1CC(c2cccc(Cl)c2)C1` (stereo unspecified), for which the cytotoxicity at 10 µM turned out to be 1.36%.
The same measure for `N#Cc1cccnc1NC1CCN(c2ccccc2OC(F)F)C1=O` (stereo unspecified): 6.37%; for `CCCN(C(=O)c1csnn1)C1CCCN(Cc2ccccc2)C1` (stereo unspecified): -4.38%; for `N#Cc1cccc(OCCCN2CCN(C(=O)c3ccoc3)CC2)c1`: 3.57%.
As for `CC(C)=CCS(=O)(=O)Cc1nc(C(C)C)no1`, the cytotoxicity at 10 µM stood at 10.8%.
For `COC(=O)NCc1ccc(NC(=O)CC2=CCCCC2)cc1`, the cytotoxicity at 10 µM came to 2.97%.
The same measure for `CSc1nc(C2CC2)nc(C)c1C(=O)NCc1ncc(C)o1`: -3.71%.
For the compound `CNC(=O)CCc1cccc(OC2CCCC2)c1`, the cytotoxicity at 10 µM is -0.408%.
Regarding `Cc1cc(C)n(C2CN(c3ncnc4c3CCC4)C2)n1`, the cytotoxicity at 10 µM worked out at 8.09%.
The same measure for `CSc1[nH]c(=O)c(C(=O)N2CCCC2C2CCCC2)cc1C#N` (stereo unspecified): 5.58%; for `Cc1cc(CNC2(c3ccccc3)CCCCC2)on1`: 0.643%.
The same measure for `Cc1ccc(SC2CCCC2)c(C(=O)NCc2n[nH]c(=O)[nH]2)c1`: -38.4%; for `CC(NCC(=O)NCC(=O)Nc1ccc(F)cc1)c1cccs1` (stereo unspecified): 6.02%.
The same measure for `COc1ccc(CC(=O)N2CCCCC2Cn2cccn2)cc1OC` (stereo unspecified): -12.4%; for `COc1ccccc1C(O)CNc1nccc(-c2ccc(C)nc2C)n1` (stereo unspecified): 8.95%; for `Cc1ccc([C@@H]2CN(S(=O)(=O)c3ccccc3)C[C@H]2N(C)C)cc1`: -4.44%.
For `CCN1CC2(CCN(CCOc3ccc(F)cc3)CC2)CC1=O`, the cytotoxicity at 10 µM came out at 8.12%.
For the compound `CS(=O)(=O)c1ncc(CN2CCCC(C(N)=O)C2)n1CC1CCCCC1` (stereo unspecified), the cytotoxicity at 10 µM was -2.35%.
Turning to `CCc1ncc(CN2CCCC3(CCC(=O)N(CCC(C)C)C3)C2)cn1` (stereo unspecified), the cytotoxicity at 10 µM is -7.66%.
For `COc1ccc(OC)c2c(C)cc(N(C)CCO)nc12`, the cytotoxicity at 10 µM turned out to be 6.36%.
For the compound `CC(C)OC(=O)N1CCCC2(CCC(=O)N(CCc3c[nH]cn3)C2)C1` (stereo unspecified), the cytotoxicity at 10 µM was -3.73%.
On to `CC(C)(C)n1cc(C2=CCN(CCN3CCCCCC3)CC2)cn1`, for which the cytotoxicity at 10 µM is -0.481%.
Turning to `Cc1cc(C)nc(N(C)CCN(C)C2CCCC2)n1`, the cytotoxicity at 10 µM is -5.88%.
The same measure for `Cc1ccc(CN2CCNC(=O)C2CC(=O)N2CCSCC2)o1` (stereo unspecified): 4.48%; for `Nc1cc(C(=O)NCC2CCN(Cc3ccncc3F)C2)ccn1` (stereo unspecified): -24.2%; for `Cc1ncsc1CCN(C)Cc1cc2n(n1)CCN(Cc1ccco1)C2`: -4.93%.
The same measure for `Cc1cccc(-n2nc(CC(C)C)nc2CS(C)(=O)=O)c1`: 1.81%.
Take `COc1ccc(CNC(=O)N2CCN(C)[C@@H]3CS(=O)(=O)C[C@@H]32)cc1`: the cytotoxicity at 10 µM stood at 8.64%.
As for `CN(Cc1noc2c1CCCC2)C(=O)CN1C(=O)CSc2ccccc21`, the cytotoxicity at 10 µM is -40.5%.
The same measure for `CN(CCN1CCCCCC1)Cc1cnc(N)nc1`: 0.993%; for `Cc1cc(N2CCC(C(=O)O)(n3ccc(C(C)(C)C)n3)CC2)nc(N)n1`: -5.6%.
The same measure for `Cc1csc(CN(C)c2cc(C)nc3c(C)c(C)nn23)n1`: -2.96%.
Take `CCC(C)N(Cc1cccnc1)C(=O)c1ccc(F)c(O)c1` (stereo unspecified): the cytotoxicity at 10 µM turned out to be 1.87%.
The same measure for `CCn1c(C2CCCN(Cc3cccc4cnccc34)C2)nn(C)c1=O` (stereo unspecified): -6.29%; for `COc1ccc(Cl)cc1C(=O)N1C[C@@H](NC(=O)N(C)C)[C@H](C(C)C)C1`: -1.41%; for `Cc1nnc(CCNC(=O)c2coc(CN3CCOCC3)c2)s1`: -9.21%.
The same measure for `CCCc1nnc(N2CCN(c3ccccc3OCC)CC2)o1`: 3.88%.
With `COCCNC(=O)CN1CCN(c2nc(C)cs2)CC1`, the cytotoxicity at 10 µM is -13.2%.
The same measure for `CC(NC(=O)NCCCN1CCCC1)c1nncn1C` (stereo unspecified): -0.373%.
With `COc1cc(CNCC(O)c2ccc(F)cc2F)cc2c1OCO2` (stereo unspecified), the cytotoxicity at 10 µM is -1.37%.
Take `CCS(=O)(=O)c1ccccc1N1CCC(NC2CCCC2)CC1`: the cytotoxicity at 10 µM was -2.63%.
The same measure for `Cc1ccc(NC(=O)C2CSCN2C(=O)c2cccnc2)c(C)c1` (stereo unspecified): -1.9%; for `O=C1C(NCc2nnc3n2CCCC3)CCN1c1ccccc1Cl` (stereo unspecified): -7.42%; for `CCc1nc(CNCCn2cc(C)cn2)no1`: -4.32%.
Consider `Cn1cc(C2CCCN2C(=O)CCCOc2ccccc2F)cn1` (stereo unspecified), for which the cytotoxicity at 10 µM came to 0.2%.
Turning to `Cc1noc(CCCC(=O)N2CCCC2c2ccsc2)n1` (stereo unspecified), the cytotoxicity at 10 µM is -3.02%.
With `CS(=O)(=O)NCCN1CCCC1c1noc(C2CC2)n1` (stereo unspecified), the cytotoxicity at 10 µM is -23.7%.
With `Cc1n[nH]c(C2CN(Cc3nnc(C4CCC4)o3)CCO2)n1` (stereo unspecified), the cytotoxicity at 10 µM is -3.72%.
The same measure for `c1ccc(-c2nnc(CN3CCOC(Cn4cccn4)C3)o2)cc1` (stereo unspecified): -2.48%; for `Cc1n[nH]c(C2CN(C(=O)c3cc4c(s3)CCC4)CCO2)n1` (stereo unspecified): -5.65%; for `Cc1nc(C(=O)N2CCCC2c2noc(C)n2)c[nH]1` (stereo unspecified): -4.95%.
The same measure for `CC(C)c1ccc(S(=O)(=O)N2CSCC2C(=O)NCC(F)(F)F)cc1` (stereo unspecified): -13.3%.
Regarding `Fc1ccc(OCCNCCn2cccn2)cc1`, the cytotoxicity at 10 µM is -4.17%.
`CC(C)c1nc(C2CCCN2C(=O)c2ccc(N(C)C)nn2)no1` (stereo unspecified): the cytotoxicity at 10 µM is -8.11%.
As to `O=C(c1ccc(O)cc1)N1CCN(C(=O)c2ccc3c(c2)COC3)CC1`, the cytotoxicity at 10 µM was -9.75%.
Take `COc1cccc(OCC(=O)NS(=O)(=O)c2ccc(C)s2)c1`: the cytotoxicity at 10 µM was -5.87%.
As to `COC(=O)N1CCCC(C(=O)NCc2cc3cccc(OC)c3o2)C1` (stereo unspecified), the cytotoxicity at 10 µM is -7.72%.
The same measure for `COc1ccc2cc(C(=O)N3CCCCC3Cn3cccn3)[nH]c2c1` (stereo unspecified): -9.32%.
The same measure for `CCn1cc(NC(=O)C2CCN(Cc3noc(C(C)C)n3)CC2)cn1`: 0.89%.
The same measure for `COc1ccnc(N2CCN(C(=O)NCc3ccc(C)s3)CC2)n1`: -2.45%; for `COCCOc1ccc(NC(=O)N2CCCC2c2cc(C)no2)cn1` (stereo unspecified): 5.32%.
As to `CNC(=O)[C@@H](c1ccccc1F)N1CCC[C@H]1C(=O)NC1CC1`, the cytotoxicity at 10 µM is -5.84%.
Consider `Cn1cc(CN2CCC(F)(F)C3(CCN(c4ccccn4)C3)C2)cn1` (stereo unspecified), for which the cytotoxicity at 10 µM was -0.434%.
For the compound `CN(C)CCOCc1nnc2n1CCN(Cc1ccoc1)CC2`, the cytotoxicity at 10 µM is -10.7%.
The same measure for `O=C(CC1CC1)N1CCN(Cc2cccnc2)c2ncccc2C1`: 5.15%.
The same measure for `CC(C)N1CC[C@H]2[C@H](C[C@@H](Cn3cncn3)N2c2nccs2)C1`: 4.68%; for `CC(=O)N1CC[C@H]2[C@H](C[C@@H](CN3CCCC3)N2c2nccs2)C1`: 1.84%; for `CN1CCn2c(-c3cnn(C)c3)cnc2C12CCN(CC1CC1)CC2`: 7.55%.
The same measure for `O=S(=O)(C1CC1)N1C[C@H]2CCC[C@@]2(COc2ccccn2)C1`: -3.47%.
As for `c1cncc(C2COC3(CCN(Cc4cccs4)CC3)C2)c1` (stereo unspecified), the cytotoxicity at 10 µM is -0.697%.
The same measure for `CCN1CCO[C@@H]2CN(C(=O)COC3CCCC3)C[C@@H]2C1`: 4.32%.
The same measure for `CN(C)S(=O)(=O)N1C[C@H]2CC[C@@H](C1)N(Cc1ccc(F)c(F)c1)C2`: 1.05%.
